Activity calls are given as the source filed them. The calls are words filed in the database; no cut-off is given here.
Tests used:
[1] = molecular target: T1, Protein-glutamine gamma-glutamyltransferase (Homo sapiens) (UniProt P21980); test: Induction of TG2 degradation in human SK-OV-3 cells assessed as reduction in TG2 level at 0.1 to 10 uM measured after 6 hrs by Western blot analysis; assay type: cell-based; details: dose 0.1-10 µM
T1 sequence (whole entry): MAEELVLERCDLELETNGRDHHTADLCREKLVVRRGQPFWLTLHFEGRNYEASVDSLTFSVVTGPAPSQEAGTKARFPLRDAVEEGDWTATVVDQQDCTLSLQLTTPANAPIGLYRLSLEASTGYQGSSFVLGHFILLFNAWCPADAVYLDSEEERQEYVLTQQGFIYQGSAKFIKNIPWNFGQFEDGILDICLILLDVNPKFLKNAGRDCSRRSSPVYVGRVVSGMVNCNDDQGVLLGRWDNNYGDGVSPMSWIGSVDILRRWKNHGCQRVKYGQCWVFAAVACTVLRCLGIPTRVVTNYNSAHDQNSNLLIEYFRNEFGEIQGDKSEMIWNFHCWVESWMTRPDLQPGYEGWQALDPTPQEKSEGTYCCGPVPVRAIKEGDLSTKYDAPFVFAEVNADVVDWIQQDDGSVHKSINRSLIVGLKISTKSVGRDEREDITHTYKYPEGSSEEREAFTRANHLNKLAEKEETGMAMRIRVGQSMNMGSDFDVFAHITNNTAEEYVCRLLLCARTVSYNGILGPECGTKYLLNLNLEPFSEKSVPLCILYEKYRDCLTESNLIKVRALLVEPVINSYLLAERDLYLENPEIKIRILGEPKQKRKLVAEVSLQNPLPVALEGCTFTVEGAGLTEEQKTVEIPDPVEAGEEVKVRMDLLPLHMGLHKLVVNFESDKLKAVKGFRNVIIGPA

OVCAR-5 [2] = test: Inhibition of cell migration in human OVCAR-5 cells at 10 uM incubated for 18 hrs by crystal violet staining based wound healing assay; assay type: functional
SK-OV-3 [3] = test: Inhibition of cell migration in human SK-OV-3 cells at 10 uM incubated for 18 hrs by crystal violet staining based transwell migration assay; assay type: functional
Summary of the method: (§1)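 Transwell migration through 8 μm pores: 15,000 OVCAR5 or SKOV3 cells in serum-free medium with compound or control in upper chamber, 10% serum below. After 18 h, migrated cells fixed in 4% PFA, stained with crystal violet and counted at 40×. n = 3.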

OVCAR-5 [4] = test: Inhibition of cell adhesion to fibronectin in human OVCAR-5 cells at 10 uM incubated for 6 hrs by CCK-8 assay; assay type: functional, cell-based
Summary of the method: (§2)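 Wells coated for 1 h with 10 μg/mL fibronectin in PBS. After PBS wash, attached cells counted by CCK-8 absorbance at […]. n = 3.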

SK-OV-3 [5] = test: Inhibition of cell migration in human SK-OV-3 cells at 10 uM incubated for 18 hrs by crystal violet staining based wound healing assay; assay type: functional
[6] = molecular target: T1, Protein-glutamine gamma-glutamyltransferase (Homo sapiens); test: Induction of TG2 degradation in human OVCAR-5 cells assessed as reduction in TG2 level at 0.1 to 10 uM measured after 6 hrs by Western blot analysis; assay type: cell-based; details: dose 0.1-10 µM
Summary of the method: (§3)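 Cells on 6 cm dishes treated for 6 or 24 h; OVCAR5 at 0.1, 1 and 10 μM, SKOV3 at 1 and 10 μM; DMSO control. RIPA lysates quantified by Bradford, then western blot with anti-TG2 and GAPDH antibodies (1:1000, overnight 4 °C). Bands quantified by densitometry; n = 3.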

SK-OV-3 [7] = test: Inhibition of cell adhesion to fibronectin in human SK-OV-3 cells at 10 uM incubated for 6 hrs by CCK-8 assay; assay type: functional, cell-based; summary of the method: as §2
OVCAR-5 [8] = test: Inhibition of cell migration in human OVCAR-5 cells at 10 uM incubated for 18 hrs by crystal violet staining based transwell migration assay; assay type: functional; summary of the method: as §1
[9] = molecular target: T1, Protein-glutamine gamma-glutamyltransferase (Homo sapiens); test: Induction of TG2 degradation in human SK-OV-3 cells assessed as reduction of TG2 level at 10 uM incubated for 6 hrs followed by MG132 addition and measured after 8 hrs by Western blot analysis; assay type: cell-based; details: time 14.0 hrs
Summary of the method: (§4)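 Proteasome dependence checked in OVCAR5 or SKOV3 cells: compound at 10 μM for 6 h, with MG132 at 20 μM for 8 h. TG2 measured by western blot, and band intensity expressed relative to DMSO control. n = 3.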

[10] = molecular target: T1, Protein-glutamine gamma-glutamyltransferase (Homo sapiens); test: Induction of TG2 degradation in human OVCAR-5 cells assessed as reduction in TG2 level at 10 uM incubated for 6 hrs in presence of VHL-L by Western blot analysis; assay type: cell-based
Summary of the method: (§5)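 OVCAR5 or SKOV3 cells treated for 6 h with compound at 10 μM plus 10 μM VHL ligand as competitor. TG2 measured by western blot with densitometry against control. n = 3.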

[11] = molecular target: T1, Protein-glutamine gamma-glutamyltransferase (Homo sapiens); test: Induction of TG2 degradation in human SK-OV-3 cells assessed as maximal degradation at 10 to 30 uM measured after 6 hrs by Western blot analysis; assay type: cell-based; details: dose 10-30 µM
Summary of the method: (§6)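 SKOV3 cells treated with 0.1, 0.3, 1, 3, 10 or 30 μM for 0, 2, 6, 12 and 24 h. TG2 measured by western blot of RIPA lysates with GAPDH reprobe after stripping, followed by densitometry. n = 3 experimental replicates.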

[12] = molecular target: T1, Protein-glutamine gamma-glutamyltransferase (Homo sapiens); test: Induction of TG2 degradation in human OVCAR-5 cells assessed as reduction of TG2 level at 1 to 10 uM measured after 24 hrs by Western blot analysis; details: dose 1-10 µM
OVCAR-5 [13] = test: Cytotoxicity against human OVCAR-5 cells assessed as cell death at 0.1 to 30 uM treated every 6 to 8 hrs for 5 days; assay type: functional, cell-based; details: dose 0.1-30 µM, time 5.0 day
Summary of the method: (§7)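 OVCAR5 and SKOV3 cells in 96-well plates given compound at 0.1, 0.3, 1, 3, 10 or 30 μM, redosed every 6–8 h over 5 days. Viable cells measured by CCK-8 absorbance at […]. n = 3.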

[14] = molecular target: T1, Protein-glutamine gamma-glutamyltransferase (Homo sapiens); test: Induction of TG2 degradation in human OVCAR-5 cells assessed as reduction in TG2 level measured within 6 hrs by Western blot analysis; assay type: cell-based; details: dose 0.1-10 µM
[15] = molecular target: T1, Protein-glutamine gamma-glutamyltransferase (Homo sapiens); test: Induction of TG2 degradation in human SK-OV-3 cells assessed as reduction in TG2 level at 10 uM incubated for 6 hrs in presence of VHL-L by Western blot analysis; assay type: cell-based; summary of the method: as §5
[16] = molecular target: T1, Protein-glutamine gamma-glutamyltransferase (Homo sapiens); test: Induction of TG2 degradation in human SK-OV-3 cells assessed as reduction in TG2 level measured within 6 hrs by Western blot analysis; assay type: cell-based; details: dose 0.1-10 µM
[17] = molecular target: T1, Protein-glutamine gamma-glutamyltransferase (Homo sapiens); test: Induction of TG2 degradation in human OVCAR-5 cells assessed as reduction of TG2 level treated every 6 to 8 hrs for 24 hrs by Western blot analysis; assay type: cell-based; details: dose 1-10 µM
Summary of the method: (§8)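 OVCAR5 or SKOV3 cells given compound at 1 or 10 μM, redosed every 6–8 h over 24 h. TG2 measured at 24 h by western blot of RIPA lysates.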

[18] = molecular target: T1, Protein-glutamine gamma-glutamyltransferase (Homo sapiens); test: Potency index, ratio of MT4 KD to test compound KD for binding affinity to TG2 (unknown origin) assessed as dissociation constant at 30 degree C by isothermal titration calorimetry
[19] = molecular target: T1, Protein-glutamine gamma-glutamyltransferase (Homo sapiens); test: Induction of TG2 degradation in human SK-OV-3 cells assessed as reduction in TG2 level measured after 2 to 12 hrs by Western blot analysis; assay type: cell-based; details: dose 0.1-30 µM, time 2-12 hrs; summary of the method: as §6
[20] = molecular target: T1, Protein-glutamine gamma-glutamyltransferase (Homo sapiens); test: Induction of TG2 degradation in human SK-OV-3 cells assessed as reduction of TG2 level treated every 6 to 8 hrs for 24 hrs by Western blot analysis; assay type: cell-based; details: dose 1-10 µM; summary of the method: as §8
[21] = molecular target: T1, Protein-glutamine gamma-glutamyltransferase (Homo sapiens); test: Induction of TG2 degradation in human OVCAR-5 cells assessed as reduction in TG2 level at 0.1 to 10 uM measured after 24 hrs by Western blot analysis; assay type: cell-based; details: dose 0.1-10 µM; summary of the method: as §3
SK-OV-3 [22] = test: Cytotoxicity against human SK-OV-3 cells assessed as cell death at 0.1 to 30 uM treated every 6 to 8 hrs for 5 days by CCK-8 assay; assay type: functional, cell-based; details: dose 0.1-30 µM, time 5.0 day; summary of the method: as §7
[23] = molecular target: T1, Protein-glutamine gamma-glutamyltransferase (Homo sapiens); test: Induction of TG2 degradation in human OVCAR-5 cells assessed as reduction in TG2 level at 10 uM incubated for 6 hrs followed by MG132 addition and measured after 8 hrs by Western blot analysis; assay type: cell-based; details: time 14.0 hrs; summary of the method: as §4
[24] = molecular target: T1, Protein-glutamine gamma-glutamyltransferase (Homo sapiens); test: Induction of TG2 degradation in human SK-OV-3 cells assessed as reduction in TG2 level at 0.1 to 10 uM measured after 24 hrs by Western blot analysis; assay type: cell-based; details: dose 0.1-10 µM
[25] = molecular target: T1, Protein-glutamine gamma-glutamyltransferase (Homo sapiens); test: Induction of TG2 degradation in human SK-OV-3 cells assessed as reduction of TG2 level at 1 to 10 uM measured after 12 hrs by Western blot analysis; assay type: cell-based; details: dose 1-10 µM, time 24.0 hrs, in the assay text read “24 hrs” for “12 hrs”; summary of the method: as §6
[26] = molecular target: T1, Protein-glutamine gamma-glutamyltransferase (Homo sapiens); test: Induction of TG2 degradation in human SK-OV-3 cells assessed as reduction in TG2 level at 0.1 to 30 uM by Western blot analysis; assay type: cell-based; details: dose 0.1-30 µM, time 2-12 hrs, TDE = time-dependent effect; summary of the method: as §6
[27] = molecular target: T2, Protein-glutamine gamma-glutamyltransferase (Homo sapiens, UniProt P21980); test: Binding affinity to TG2 (unknown origin) assessed as dissociation constant at 30 degree C by isothermal titration calorimetry
T2 sequence (P21980 whole entry): T1 sequence (whole entry)

Compound	Activity [1]	inhibition (OVCAR-5 [2])	inhibition (SK-OV-3 [3])	inhibition (OVCAR-5 [4])	inhibition (SK-OV-3 [5])	Activity [6]	inhibition (SK-OV-3 [7])	inhibition (OVCAR-5 [8])	Activity [9]	Activity [10]	Activity [11]	Activity [12]	Activity (OVCAR-5 [13])	Activity [14]	Activity [15]	Activity [16]	Activity [17]	Ratio [18]	Activity [19]	Activity [20]	further results
Cc1cc(N(C)CCOCCOCCOCCOCCOCCC(=O)N[C@H](C(=O)N2C[C@@H](O)C[C@H]2C(=O)NCc2ccc(-c3scnc3C)cc2)C(C)(C)C)nc(Nc2ccc(NC(=O)Cc3ccccc3)cc2)n1	inactive	inactive	inactive	inactive	inactive	inactive	inactive	inactive	–	–	–	–	–	–	–	–	–	–	–	–	–
Cc1cc(N(C)CCOCCOCCOCCOCCOCCC(=O)N[C@H](C(=O)N2C[C@H](O)C[C@H]2C(=O)NCc2ccc(-c3scnc3C)cc2)C(C)(C)C)nc(Nc2ccc(NC(=O)Cc3ccccc3)cc2)n1	–	Active	Active	Active	Active	–	Active	Active	inactive	inactive	Active	inactive	inactive	Dose-Dependent Effect	inactive	Dose-Dependent Effect	Active	8.8	Dose-Dependent Effect	Active	Activity [21]: inactive; Activity (SK-OV-3 [22]): inactive; Activity [23]: inactive; Activity [24]: inactive; Activity [25]: inactive; Activity [26]: Tde
Cc1cc(N(C)CCOCCC(=O)N[C@H](C(=O)N2C[C@@H](O)C[C@H]2C(=O)NCc2ccc(-c3scnc3C)cc2)C(C)(C)C)nc(Nc2ccc(NC(=O)Cc3ccccc3)cc2)n1	inactive	inactive	inactive	inactive	inactive	inactive	inactive	inactive	–	–	–	–	–	–	–	–	–	–	–	–	–
Cc1cc(N(C)CCOCCC(=O)N[C@H](C(=O)N2C[C@H](O)C[C@H]2C(=O)NCc2ccc(-c3scnc3C)cc2)C(C)(C)C)nc(Nc2ccc(NC(=O)Cc3ccccc3)cc2)n1	–	Active	Active	Active	Active	–	Active	Active	inactive	inactive	Active	inactive	inactive	Dose-Dependent Effect	inactive	Dose-Dependent Effect	Active	> 12.8	Dose-Dependent Effect	Active	Activity [21]: inactive; Activity (SK-OV-3 [22]): inactive; Kd [27]: > 100 µM; Activity [23]: inactive; Activity [24]: inactive; Activity [25]: inactive; Activity [26]: Tde

Reference: ChEMBL document CHEMBL5346966, “Discovery and Characterization of PROTACs Targeting Tissue Transglutaminase (TG2)” (J Med Chem, 2023)
